Experimental data pooled from the literature.
Lines come from different studies, so protocols differ.
Target: Mitogen-activated protein kinase 15 (MAPK15, Homo sapiens, UniProt Q8TD08)
Sequence (Q8TD08 1-544, as in one of the studies): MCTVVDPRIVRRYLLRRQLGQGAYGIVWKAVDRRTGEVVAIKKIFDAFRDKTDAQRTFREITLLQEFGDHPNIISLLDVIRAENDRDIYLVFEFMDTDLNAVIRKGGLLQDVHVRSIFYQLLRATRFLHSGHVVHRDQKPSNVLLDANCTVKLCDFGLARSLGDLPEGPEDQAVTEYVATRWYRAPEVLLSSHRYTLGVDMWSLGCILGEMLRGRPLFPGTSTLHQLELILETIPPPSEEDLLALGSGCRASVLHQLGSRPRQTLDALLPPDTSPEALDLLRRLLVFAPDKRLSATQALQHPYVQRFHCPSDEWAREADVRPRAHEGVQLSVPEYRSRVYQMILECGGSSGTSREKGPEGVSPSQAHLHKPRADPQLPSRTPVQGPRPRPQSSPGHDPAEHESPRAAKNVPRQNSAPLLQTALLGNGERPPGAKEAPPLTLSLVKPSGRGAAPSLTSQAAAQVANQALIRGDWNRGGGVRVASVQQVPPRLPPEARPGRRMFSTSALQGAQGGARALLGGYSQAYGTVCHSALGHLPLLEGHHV

SMILES | test | setting | remaining binding [%]
N[C@@H]1CCN(c2nccc(-c3cnn4ncccc34)n2)C1 | binding | 1 µM | 97
COc1cnc(Nc2cccc(S(N)(=O)=O)c2)nc1N1CCN(c2ccccc2)CC1 | binding, competition with immobilised ligand | 1 µM | 100
CN([C@@H]1CCc2c(CC(=O)O)c3ccccc3n2C1)S(=O)(=O)c1ccc(F)cc1 | cell-free assay, competition with immobilised ligand | 1 µM | 100
C[C@@H]1CCN(c2nccc(-c3cnn4ncccc34)n2)C1 | binding | 1 µM | 49
COc1cnc(Nc2cccc(S(N)(=O)=O)c2)nc1N1CCN(c2ccccc2)C(=O)C1 | binding, competition with immobilised ligand | 1 µM | 100
O=C(NCC1CCOCC1)c1n[nH]cc1NC(=O)c1c(F)cccc1F | binding, competition with immobilised ligand | 1 µM | 79
c1cncc(-c2cccc(Nc3nccc(NC4CCCCC4)n3)c2)c1 | binding, competition with immobilised ligand | 10 µM | 62
CN(c1nccc(-c2cnn3ncccc23)n1)C1CC1 | binding | 1 µM | 85
O=C(c1ccc(Nc2ncc(Cl)c(-c3cc4ccccc4s3)n2)cc1)N1CCC(N2CCCC2)CC1 | binding, competition with immobilised ligand | 1 µM | 5.4
CO[C@@H](C)c1c(Nc2ccc([C@H](N(C)C(=O)C3CCS(=O)(=O)CC3)C(F)(F)F)cc2)cnc2cc(Cl)nn12 | cell-free assay, competition with immobilised ligand | 1 µM | 87
CN(CCCC(F)(F)F)c1nccc(-c2cnn3ncccc23)n1 | binding | 1 µM | 100
Cc1cnc(Nc2ccc(C(=O)N3CCC(N4CCCC4)CC3)cc2)nc1-c1cc2ccccc2s1 | binding, competition with immobilised ligand | 1 µM | 33
CC1CCCN1c1nccc(-c2cnn3ncccc23)n1 (stereo not shown) | binding | 1 µM | 100
CCCCN(CCCC)C(=O)CN1C[C@H](c2cc(OC)c3c(c2)OCO3)[C@@H](C(=O)O)[C@@H]1CC(C)(C)CCC | cell-free assay, competition with immobilised ligand | 1 µM | 100
c1cnn2ncc(-c3ccnc(N4CCC45COC5)n3)c2c1 | binding | 1 µM | 71
FC(F)(F)Oc1cccc(-c2cnc3ccc(-c4ccncc4)nn23)c1 | cell-free assay, competition with immobilised ligand | 5 µM | 48
Cc1noc([C@H]2C[C@@H](c3ccc(C(F)(F)F)cc3)CN(C(=O)N3CCS(=O)(=O)C3)C2)n1 | cell-free assay, competition with immobilised ligand | 1 µM | 100
F[C@@H]1CCN(c2nccc(-c3cnn4ncccc34)n2)C1 | binding | 1 µM | 66
C[C@H](c1ccc(F)cc1)N(Cc1cccc(C(=O)O)c1)C(=O)c1cnc2ccccc2c1 | cell-free assay, competition with immobilised ligand | 1 µM | 93
C=CC(=O)N1CCC(C(=O)NCC(=O)N2CCN(c3nc(-c4cnc(N)nc4C(F)F)nc(N4CCOCC4)n3)CC2)CC1 | binding, competition with immobilised ligand | 1 µM | 97
CSc1cccnc1N1CCN(Cc2nc3ccccc3[nH]2)CC1 | cell-free assay, competition with immobilised ligand | 1 µM | 82
O=C(NCCCN1CCOCC1)c1ccc(Nc2ncc(Cl)c(-c3ccc(Cl)s3)n2)cc1 | binding, competition with immobilised ligand | 1 µM | 1.2
